In ChEMBL document CHEMBL3045217, “Factors affecting the synergy of thiabendazole, sodium bicarbonate, and heat to control postharvest green mold of citrus fruit” (J Agric Food Chem, 2008) one finds Activity and Drug uptake data, which are given here for 1 compound.

Molecules are shown by their SMILES.

The subject of data set [1] is Penicillium digitatum. The data set is described as follows: Fungicidal activity against TBZ-resistant Penicillium digitatum infected Valencia oranges assessed as postharvest green mold incidence at 600 mg/L treated for 1 min at 20 degC at 20 hr after fungal conidial inoculation measured after 7 days of storage at 20 degC in presence of 1% SBC (water Rvb = 54.2%). It is filed as functional.

Data set [2] concerns Penicillium digitatum. The data set is described as follows: Fungicidal activity against TBZ-resistant Penicillium digitatum infected Valencia oranges assessed as postharvest green mold incidence at 400 mg/L treated for 1 min at 40 degC at 20 hr after fungal conidial inoculation measured after 7 days of storage at 20 degC in presence of 0.5% SBC (water Rvb = 81.7%). It is filed as functional.

The subject of data set [3] is Penicillium digitatum. The data set is described as follows: Fungicidal activity against TBZ-sensitive Penicillium digitatum infected Nova mandarins assessed as postharvest green mold incidence at 600 mg/L treated for 1 min at 20 degC at 20 hr after fungal conidial inoculation measured after 5 days of storage at 20 degC in presence of 1% SBC (water Rvb = 96.7%). It is filed as functional. In outline: (§1)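 Fruit were surface-disinfected in 1 g/L hypochlorite for 30 s, rinsed, dried, then wounded twice equatorially (2 mm × 2 mm rod). Inoculation was a 1 min dip in P. digitatum conidia, 1 × 10^5 conidia/mL final. Fruit were held 20 h at 20 °C and 90% RH, dipped 1 min (SBC wt/vol), and air-dried. Storage was 20 °C, 90% RH. Decay incidence (% fruit with lesions) was scored at 5 d for mandarins and 7 d for oranges. Three replicates of 40 fruit were used; arcsin-transformed data were compared by LSD, p ≤ 0.05.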

For data set [4], the system named is Fruit. The data set is described as follows: Drug residues in Citrus sinensis cvs. Valencia late (Valencia oranges) at 400 mg/L treated for 1 min at 40 degC postharvest measured immediately post-drug treatment in presence of 0.5% SBC by GC analysis. Format: ADME. In short, it runs like this:
(§2)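 'Valencia' oranges were dipped 1 min in TBZ at 600 mg/L (20 °C, ±0.5, 1 or 2% wt/vol SBC), 400 mg/L (40 °C, ±SBC) or 200 mg/L (50 °C, alone), then air-dried. They were sampled at 0, 10 and 20 days at 17 °C. Peel of five fruit was frozen, and 5 g of homogenate was extracted with ethyl acetate/hexane (1/1) plus NaCl. The extract was dried under N2, taken up in acetone and analysed by GC. Results are mg/kg on a whole-fruit basis.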

The next data set deals with Fruit surface. The data set is described as follows: Drug residues on Citrus sinensis cvs. Salustiana (Salustiana oranges) fruit surface at 600 mg/L treated for 3 min at 50 degC postharvest measured after overnight incubation at 17 degC by GC analysis. Format: ADME. The note with it: 0.05 h. In outline:
(§3)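 'Salustiana' oranges were washed with water and air-dried. They were dipped 1 or 3 min in TBZ 600 mg/L at 20 or 50 °C, or 1 min in TBZ 600 mg/L plus 2% SBC at 20 °C, then dried overnight at 17 °C in the dark. Surface residue was taken by water extraction and wax residue by chloroform extraction. Inner residue was measured in fruit after both extractions. Extracts were dried under N2, taken up in acetone and analysed by GC. Values are mg/kg on a whole-fruit basis.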

For data set [5], the system named is Fruit. The data set is described as follows: Drug residues in Citrus sinensis cvs. Valencia late (Valencia oranges) at 600 mg/L treated for 1 min at 20 degC postharvest measured after 20 days of storage at 17 degC in presence of 1% SBC by GC analysis. It is filed as ADME. In short, it runs like this:
as §2

For data set [6], the system named is Penicillium digitatum. The data set is described as follows: Fungicidal activity against TBZ-sensitive Penicillium digitatum infected Nova mandarins assessed as postharvest green mold incidence at 400 mg/L treated for 1 min at 40 degC at 20 hr after fungal conidial inoculation measured after 5 days of storage at 20 degC in presence of 2% SBC (water Rvb = 88.3%). It is filed as functional. In outline: as §1

Data set [7] relates to Inner fruit. The data set is described as follows: Drug residues in Citrus sinensis cvs. Salustiana (Salustiana oranges) inner fruit at 600 mg/L treated for 3 min at 50 degC postharvest measured after overnight incubation at 17 degC by GC analysis. Particulars: 0.05 h. Format: ADME. In short, it runs like this:
as §3

Data set [8] concerns Penicillium digitatum. The data set is described as follows: Fungicidal activity against Penicillium digitatum infected Valenica oranges assessed as fruit weight loss at 600 mg/L treated for 1 min at 20 degC postharvest at 20 hr after fungal conidial inoculation measured after 7 days of storage at 17 degC in presence of 2% SBC (water Rvb = 3.94%). Format: functional.
Data set [9] relates to Fruit. The data set is described as follows: Drug residues in Citrus sinensis cvs. Valencia late (Valencia oranges) at 600 mg/L treated for 1 min at 20 degC postharvest measured immediately post-drug treatment by GC analysis. Format: ADME. In outline: as §2
For data set [10], the system named is Penicillium digitatum. The data set is described as follows: Fungicidal activity against TBZ-sensitive Penicillium digitatum infected Valencia oranges assessed as postharvest green mold incidence at 600 mg/L treated for 1 min at 20 degC at 20 hr after fungal conidial inoculation measured after 7 days of storage at 20 degC in presence of 2% SBC (water Rvb = 20.8%). Format: functional. In outline:
as §1

Data set [11] deals with Penicillium digitatum. The data set is described as follows: Fungicidal activity against TBZ-resistant Penicillium digitatum infected Nova mandarins assessed as postharvest green mold incidence at 600 mg/L treated for 1 min at 20 degC at 20 hr after fungal conidial inoculation measured after 5 days of storage at 20 degC (water Rvb = 100%). Format: functional.
Data set [12] deals with Inner fruit. The data set is described as follows: Drug residues in Citrus sinensis cvs. Salustiana (Salustiana oranges) inner fruit at 600 mg/L treated for 1 min at 50 degC postharvest measured after overnight incubation at 17 degC by GC analysis. It is filed as ADME. In outline: as §3
For data set [13], the system named is Fruit. The data set is described as follows: Total drug residues in Citrus sinensis cvs. Salustiana (Salustiana oranges) fruit at 600 mg/L treated for 1 min at 50 degC postharvest measured after overnight incubation at 17 degC by GC analysis. Format: ADME. In short, it runs like this: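 'Salustiana' oranges were water-washed, dried, dipped, then dried overnight at 17 °C in the dark. Unextracted fruit were used for total residues. Peel from five oranges was frozen at -18 °C. 5 g homogenized peel was extracted with 10 mL ethyl acetate/hexane (1/1) plus 2 g NaCl, shaken 30 min, then 1 mL of organic layer was dried under N2, redissolved in acetone, and run by GC without cleanup. Results are on a whole-fruit basis.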

A further data set has as its system Cuticular wax. The data set is described as follows: Drug residues in Citrus sinensis cvs. Salustiana (Salustiana oranges) cuticular wax at 600 mg/L treated for 1 min at 20 degC postharvest measured after overnight incubation at 17 degC in presence of 2% SBC by GC analysis. It is filed as ADME. In outline: as §3
For data set [14], the system named is Inner fruit. The data set is described as follows: Drug residues in Citrus sinensis cvs. Salustiana (Salustiana oranges) inner fruit at 600 mg/L treated for 3 min at 20 degC postharvest measured after overnight incubation at 17 degC by GC analysis. Format: ADME. The note with it: 0.05 h. In short, it runs like this: as §3
Data set [15] concerns Penicillium digitatum. The data set is described as follows: Fungicidal activity against TBZ-resistant Penicillium digitatum infected Nova mandarins assessed as postharvest green mold incidence at 600 mg/L treated for 1 min at 20 degC at 20 hr after fungal conidial inoculation measured after 5 days of storage at 20 degC in presence of 1% SBC (water Rvb = 83.3%). Format: functional.

The subject of data set [16] is Penicillium digitatum. The data set is described as follows: Fungicidal activity against TBZ-sensitive Penicillium digitatum infected Valencia oranges assessed as postharvest green mold incidence at 600 mg/L treated for 1 min at 20 degC at 20 hr after fungal conidial inoculation measured after 7 days of storage at 20 degC in presence of 0.5% SBC (water Rvb = 64.2%). Format: functional. In outline:
as §1

In data set [17] the test system is Fruit. The data set is described as follows: Drug residues in Citrus sinensis cvs. Valencia late (Valencia oranges) at 600 mg/L treated for 1 min at 20 degC postharvest measured after 10 days of storage at 17 degC in presence of 0.5% SBC by GC analysis. It is filed as ADME. In outline:
as §2

For `c1ccc2[nH]c(-c3cscn3)nc2c1` [THIABENDAZOLE], the Activity with Penicillium digitatum [1] is 25%; with Penicillium digitatum [2], 14.2%; with Penicillium digitatum [3] it was 3.3%; in the data set on Penicillium digitatum [6] it was 3.3%; in the data set with Penicillium digitatum [8] it was 4.81%; in the data set with Penicillium digitatum [10] it was 2.5%. The Activity in the data set with Penicillium digitatum [11] worked out at 98.3%; in the data set with Penicillium digitatum [15] it was 65%; in the data set with Penicillium digitatum [16] it was 18.3%. Besides, the Drug uptake was 0.79 mg/kg in the data set on Fruit [4]; 0.69 mg/kg in the data set on Fruit surface; 1.4 mg/kg in the data set with Fruit [5]; 0.4 mg/kg in the data set on Inner fruit [7]; 1.59 mg/kg in the data set on Fruit [9]; 0.17 mg/kg in the data set with Inner fruit [12]. Besides, the Drug uptake came to 1.12 mg/kg with Fruit [13], 0.46 mg/kg in the data set with Cuticular wax, 0.13 mg/kg in the data set on Inner fruit [14] and 1.4 mg/kg in the data set on Fruit [17].
